# “Also recorded” adds a separate entry of the source. Read-outs that look alike come from different tables or passages of the source.
# Legend:
# meprin α [1] = biological target: T1, meprin α (Homo sapiens, UniProt Q16819); assay: Meprin α LOPAC pilot screen; format: biochemical; conditions: 18 μM, hit cutoff 25% inhibition
# T1 sequence (Q16819 66-653 limits assumed): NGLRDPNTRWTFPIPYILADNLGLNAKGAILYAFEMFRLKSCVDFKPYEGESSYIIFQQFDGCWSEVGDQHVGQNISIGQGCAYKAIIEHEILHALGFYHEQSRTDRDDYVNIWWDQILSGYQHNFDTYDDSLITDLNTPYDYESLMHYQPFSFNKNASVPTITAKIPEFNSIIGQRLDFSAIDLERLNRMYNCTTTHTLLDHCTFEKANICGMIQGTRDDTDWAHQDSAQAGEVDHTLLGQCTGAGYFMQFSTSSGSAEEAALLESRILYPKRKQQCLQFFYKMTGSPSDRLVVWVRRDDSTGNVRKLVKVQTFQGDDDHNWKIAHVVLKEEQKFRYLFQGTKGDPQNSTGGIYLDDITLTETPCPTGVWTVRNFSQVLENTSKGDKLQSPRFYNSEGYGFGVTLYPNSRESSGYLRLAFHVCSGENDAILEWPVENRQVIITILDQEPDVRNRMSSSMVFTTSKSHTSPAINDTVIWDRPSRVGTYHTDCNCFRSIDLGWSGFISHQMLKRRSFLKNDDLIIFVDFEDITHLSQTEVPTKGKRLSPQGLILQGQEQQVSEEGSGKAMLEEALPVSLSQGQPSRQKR
# Summary of the method: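 Single-point FRET screen of 1,280 library compounds at 18 μM nominal final concentration, on four plates. Trypsin-activated recombinant human meprin α (2x solution 2.6 nM, Hepes/Brij-35 pH 7.5) was pre-incubated 30 min at RT with test compound added by pin tool. 2x (MCA)-YVADAPK-(K-ε-DNP) at 20 μM was then added for 1 h at RT. Read at ex 324/em 393 nm.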
# meprin β [2] = biological target: T2, meprin β (Homo sapiens, UniProt Q16820); assay: Meprin β LOPAC pilot screen; format: biochemical; conditions: 18 μM; for meprin β LOPAC pilot screen outcome: hit cutoff 25% inhibition
# T2 sequence (Q16820 62-614 limits assumed): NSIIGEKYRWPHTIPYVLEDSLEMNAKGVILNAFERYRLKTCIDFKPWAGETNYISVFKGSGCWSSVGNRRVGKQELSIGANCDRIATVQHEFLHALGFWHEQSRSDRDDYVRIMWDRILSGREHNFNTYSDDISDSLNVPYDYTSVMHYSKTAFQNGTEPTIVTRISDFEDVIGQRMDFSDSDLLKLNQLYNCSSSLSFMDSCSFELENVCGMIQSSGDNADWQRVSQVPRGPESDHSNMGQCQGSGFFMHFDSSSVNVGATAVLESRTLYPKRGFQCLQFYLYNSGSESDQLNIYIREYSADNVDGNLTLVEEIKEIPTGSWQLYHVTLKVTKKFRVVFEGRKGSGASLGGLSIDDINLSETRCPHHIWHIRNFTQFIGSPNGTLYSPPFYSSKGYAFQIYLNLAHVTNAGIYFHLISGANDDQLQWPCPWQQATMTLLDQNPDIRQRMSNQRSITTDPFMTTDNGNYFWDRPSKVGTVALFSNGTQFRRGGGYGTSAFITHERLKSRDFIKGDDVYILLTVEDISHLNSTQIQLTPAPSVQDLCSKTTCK
# meprin β [3] = conditions: read-out: Ki meprin β; cited from earlier work
# meprin α [4] = biological target: T1, meprin α; assay: Meprin α HTS FRET assay, dose response; format: biochemical
# Summary of the method: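 Recombinant human Strep-tagged meprin α was expressed in baculovirus-infected BTI-TN-5B1-4 cells, trypsin-activated, then freed of trypsin. It was used as a 2x solution at 2.6 nM in 50 mM Hepes, 0.01% Brij-35, pH 7.5. Test compound was pre-incubated 30 min at RT, then 2x (MCA)-YVADAPK-(K-ε-DNP) at 20 μM was added for 1 h at RT. Read at ex 324/em 393 nm. 3-fold dilutions in quadruplicate; 4-parameter fit; 0.1% or 1.0% DMSO.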
# meprin β [5] = biological target: T2, meprin β; assay: Meprin β HTS FRET assay, dose response; format: biochemical
# Summary of the method: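 Trypsin-activated meprin β (trypsin removed on immobilized ovomucoid) in 50 mM Hepes, 0.01% Brij-35, pH 7.5, added as 2x (0.15 nM) solution. Pin-transferred inhibitor was preincubated 30 min at RT. 2x (20 μM) (MCA)-EDEDED-(K-ε-DNP) was then added, run 1 h at RT, and read at ex 324/em 393 nm. A 3-fold dilution series was run in quadruplicate, and % inhibition was fitted with a 4-parameter equation. DMSO final was 0.1% or 1.0%.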
# meprin α [6] = conditions: cited from earlier work
# MMP-2 = biological target: T3, MMP-2 (Homo sapiens, UniProt P08253); assay: Selectivity testing against zinc metalloproteases: MMP-2; format: biochemical; conditions: read-out: IC50 MMP-2; n = 3 Mean ± SD
# T3 sequence (P08253 110-660): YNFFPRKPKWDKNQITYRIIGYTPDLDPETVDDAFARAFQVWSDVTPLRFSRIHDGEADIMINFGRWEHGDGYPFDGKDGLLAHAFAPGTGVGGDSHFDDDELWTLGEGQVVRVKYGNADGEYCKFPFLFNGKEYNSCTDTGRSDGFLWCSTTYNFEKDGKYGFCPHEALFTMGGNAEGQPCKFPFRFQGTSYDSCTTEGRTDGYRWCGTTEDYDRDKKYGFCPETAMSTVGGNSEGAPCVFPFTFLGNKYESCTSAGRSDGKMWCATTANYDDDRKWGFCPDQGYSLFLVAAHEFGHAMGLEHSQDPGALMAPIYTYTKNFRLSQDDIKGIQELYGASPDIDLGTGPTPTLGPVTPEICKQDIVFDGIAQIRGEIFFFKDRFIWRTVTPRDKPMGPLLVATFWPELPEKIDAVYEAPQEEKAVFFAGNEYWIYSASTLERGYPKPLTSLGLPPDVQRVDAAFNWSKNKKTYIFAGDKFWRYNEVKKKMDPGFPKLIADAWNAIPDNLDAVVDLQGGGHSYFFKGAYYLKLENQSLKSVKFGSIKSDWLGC
# MMP-8 = MMP-8 (Homo sapiens, UniProt P22894); assay: Selectivity testing against zinc metalloproteases: MMP-8; format: biochemical; conditions: read-out: IC50 MMP-8; n = 3 Mean ± SD
# Sequence of MMP-8 (P22894 101-467, species assumed): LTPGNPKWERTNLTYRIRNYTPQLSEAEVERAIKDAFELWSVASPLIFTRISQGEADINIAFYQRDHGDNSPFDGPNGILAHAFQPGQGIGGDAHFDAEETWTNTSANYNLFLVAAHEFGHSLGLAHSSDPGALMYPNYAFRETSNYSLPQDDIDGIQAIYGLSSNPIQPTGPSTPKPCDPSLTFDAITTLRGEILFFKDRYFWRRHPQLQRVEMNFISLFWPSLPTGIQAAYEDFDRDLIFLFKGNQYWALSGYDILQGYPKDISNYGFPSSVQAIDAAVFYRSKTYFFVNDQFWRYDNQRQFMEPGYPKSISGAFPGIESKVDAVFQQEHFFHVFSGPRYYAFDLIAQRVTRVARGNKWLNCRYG
# MMP-9 = MMP-9 (Homo sapiens, UniProt P14780); assay: Selectivity testing against zinc metalloproteases: MMP-9; format: biochemical; conditions: read-out: IC50 MMP-9; n = 3 Mean ± SD
# Sequence of MMP-9 (P14780 94-707, species assumed): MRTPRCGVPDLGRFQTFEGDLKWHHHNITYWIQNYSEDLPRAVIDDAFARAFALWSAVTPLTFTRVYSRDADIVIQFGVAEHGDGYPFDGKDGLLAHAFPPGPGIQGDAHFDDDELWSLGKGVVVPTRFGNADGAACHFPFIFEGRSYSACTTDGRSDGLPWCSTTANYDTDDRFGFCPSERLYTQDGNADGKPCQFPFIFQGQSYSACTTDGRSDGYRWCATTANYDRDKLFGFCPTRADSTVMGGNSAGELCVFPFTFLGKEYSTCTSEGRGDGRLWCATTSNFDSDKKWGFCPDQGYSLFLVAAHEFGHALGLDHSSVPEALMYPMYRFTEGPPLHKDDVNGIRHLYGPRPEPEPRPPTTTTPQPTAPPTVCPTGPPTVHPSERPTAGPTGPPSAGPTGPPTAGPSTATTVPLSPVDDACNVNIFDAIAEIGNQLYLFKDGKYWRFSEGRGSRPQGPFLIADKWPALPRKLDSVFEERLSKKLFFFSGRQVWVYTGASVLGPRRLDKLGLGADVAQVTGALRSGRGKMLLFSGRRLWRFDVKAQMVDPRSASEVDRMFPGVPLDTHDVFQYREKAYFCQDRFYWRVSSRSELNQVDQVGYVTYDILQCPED
# MMP-13 = MMP-13 (Homo sapiens, UniProt P45452); assay: Selectivity testing against zinc metalloproteases: MMP-13; format: biochemical; conditions: read-out: IC50 MMP-13; n = 3 Mean ± SD
# MMP-14 = MMP-14 (Homo sapiens, UniProt P50281); assay: Selectivity testing against zinc metalloproteases: MMP-14; format: biochemical; conditions: read-out: IC50 MMP-14; n = 3 Mean ± SD
# ADAM10 = biological target: T4, ADAM10 (Homo sapiens, UniProt O14672); assay: Selectivity testing against zinc metalloproteases: ADAM10; format: biochemical; conditions: read-out: IC50 ADAM10; n = 3 Mean ± SD
# T4 sequence (O14672 214-748): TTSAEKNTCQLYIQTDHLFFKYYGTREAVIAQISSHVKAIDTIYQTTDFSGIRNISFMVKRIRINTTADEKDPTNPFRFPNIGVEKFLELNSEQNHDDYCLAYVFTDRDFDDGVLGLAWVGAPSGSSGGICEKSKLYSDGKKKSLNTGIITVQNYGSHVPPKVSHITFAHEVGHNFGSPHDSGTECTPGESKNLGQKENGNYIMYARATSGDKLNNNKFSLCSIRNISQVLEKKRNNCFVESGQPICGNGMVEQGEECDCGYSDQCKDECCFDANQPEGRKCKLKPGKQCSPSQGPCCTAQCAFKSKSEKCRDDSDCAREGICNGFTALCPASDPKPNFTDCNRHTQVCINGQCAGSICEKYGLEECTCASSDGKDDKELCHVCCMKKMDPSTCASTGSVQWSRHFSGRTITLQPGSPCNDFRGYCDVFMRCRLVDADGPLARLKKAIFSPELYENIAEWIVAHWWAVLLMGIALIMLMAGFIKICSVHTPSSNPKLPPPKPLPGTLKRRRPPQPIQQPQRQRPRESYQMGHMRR
# ADAM17 = ADAM17 (Homo sapiens, UniProt P78536); assay: Selectivity testing against zinc metalloproteases: ADAM17; format: biochemical; conditions: read-out: IC50 ADAM17; n = 3 Mean ± SD
# Sequence of ADAM17 (P78536 215-824, species assumed): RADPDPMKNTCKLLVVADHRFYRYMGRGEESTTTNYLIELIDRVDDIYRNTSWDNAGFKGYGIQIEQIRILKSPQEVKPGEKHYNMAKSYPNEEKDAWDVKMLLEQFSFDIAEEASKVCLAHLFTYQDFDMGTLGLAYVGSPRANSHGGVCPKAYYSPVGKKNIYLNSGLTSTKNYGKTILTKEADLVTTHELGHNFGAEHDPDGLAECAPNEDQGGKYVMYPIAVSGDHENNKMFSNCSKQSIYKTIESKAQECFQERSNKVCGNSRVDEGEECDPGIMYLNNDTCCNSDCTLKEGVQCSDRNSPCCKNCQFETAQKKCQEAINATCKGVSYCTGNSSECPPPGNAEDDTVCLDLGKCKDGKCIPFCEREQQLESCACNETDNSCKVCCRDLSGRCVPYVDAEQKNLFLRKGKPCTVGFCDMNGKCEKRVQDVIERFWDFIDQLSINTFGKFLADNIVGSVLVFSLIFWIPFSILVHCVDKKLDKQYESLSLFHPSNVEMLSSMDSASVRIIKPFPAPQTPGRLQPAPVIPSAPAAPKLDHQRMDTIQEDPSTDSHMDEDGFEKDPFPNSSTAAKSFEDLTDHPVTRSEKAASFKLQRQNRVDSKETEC
# meprin β [7] = biological target: T2, meprin β; assay: Meprin β inhibition kinetics / enzyme kinetics; format: biochemical
# Summary of the method: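 Trypsin-activated meprin β at 1 nM was run with (MCA)-EDEDED-(K-ε-DNP) 0.5–25 μM plus varying inhibitor concentrations in 50 mM Hepes, 0.01% Brij-35, pH 7.5, at 25 °C. Fluorescence was read at ex 324/em 393 nm. Rates came from the linear portion of the progress curves. Ki and Ki′ came from nonlinear regression with a mixed-inhibition model. Mechanism came from the alpha parameter and was checked with Lineweaver-Burk plots.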
structure (smiles),measurement,setting,value
"c1ccc(-c2ccccn2)nc1 [2,2′-bipyridyl]",meprin α LOPAC pilot screen outcome,meprin α [1],inactive
same,meprin β LOPAC pilot screen outcome,meprin β [2],inactive
CNC(=O)[C@H](Cc1ccccc1)NC(=O)[C@H](CC(C)C)[C@H](CSc1cccs1)C(=O)NO [batimastat],Ki,meprin β [3],18 ± 2.2 µM
"N.N.O=C([O-])C1(C(=O)[O-])CCC1.[Pt+2] [Carboplatin, carboplatin]",% inhibition meprin β in pilot screen,meprin β [2],negative inhibition values
same,meprin β LOPAC pilot screen outcome,meprin β [2],selective hits
"O.c1cnc2c(c1)ccc1cccnc12 [1,10-phenanthroline monohydrate]",meprin α LOPAC pilot screen outcome,meprin α [1],inactive
same,meprin β LOPAC pilot screen outcome,meprin β [2],inactive
CCCCC[C@H](CC(=O)NO)C(=O)N[C@H](C(=O)N1CCC[C@H]1CO)C(C)C [actinonin],IC50,"meprin α [4]; IC50 meprin α, 0.1% DMSO",0.0015 ± 7e-05 µM
same,IC50,"meprin α [4]; IC50 meprin α, 1.0% DMSO",0.0025 ± 0.0001 µM
same,IC50,"meprin β [5]; IC50 meprin β, 0.1% DMSO",5.2 ± 0.1 µM
same,IC50,"meprin β [5]; IC50 meprin β, 1.0% DMSO",4.5 ± 0.1 µM
same,meprin α LOPAC pilot screen outcome,meprin α [1],meprin α selective
same,meprin α LOPAC pilot screen outcome,meprin α [1]; listed as Actinonin,selective hits
same,fold more potent inhibition of meprin α than meprin β,meprin α [6]; ratio of Ki values,100 fold
same,Ki,meprin α [6]; read-out: Ki meprin α,0.02 µM
same,Ki,meprin β [3],2 µM
"O=C(O)[C@@H]1C[C@H](C(=O)O)N1 [cis-Azetidine-2,4-dicarboxylic acid]",meprin α LOPAC pilot screen outcome,meprin α [1],selective hits
CCN(CC)CCNC(=O)c1ccc(NC(C)=O)cc1.Cl [N-Acetylprocainamide hydrochloride],meprin α LOPAC pilot screen outcome,meprin α [1],selective hits
O=P(O)(O)C(Cl)(Cl)P(=O)(O)O [clodronic acid],meprin α LOPAC pilot screen outcome,meprin α [1],inactive
same,meprin β LOPAC pilot screen outcome,meprin β [2],inactive
CC(=O)c1ccc(S(=O)(=O)NC(=O)NC2CCCCC2)cc1 [Acetohexamide],meprin α LOPAC pilot screen outcome,meprin α [1],selective hits
CC(C)C[C@H](NC(=O)[C@H](O)[C@H](N)Cc1ccccc1)C(=O)O.Cl [epibestatin HCl],meprin α LOPAC pilot screen outcome,meprin α [1],inactive
same,meprin β LOPAC pilot screen outcome,meprin β [2],inactive
"Cc1nc(N=Nc2cc(S(=O)(=O)[O-])c3cc([N+](=O)[O-])cc(S(=O)(=O)[O-])c3c2)c(COP(=O)([O-])[O-])c(C=O)c1O.[Na+].[Na+].[Na+].[Na+] [PPNDS, Pyridoxal-5′-phosphate-6-(2′-naphthylazo-6′-nitro-4′,8′-disulfonate) tetrasodium]",IC50,"meprin α [4]; read-out: IC50 Meprin α, selectivity testing, n = 3 Mean ± SD",67 ± 4.5 µM
same,potency differential meprin β versus meprin α,meprin β [5]; ratio of IC50 values,~1000 fold
same,selectivity ratio meprin β versus MMP-8,meprin β [5]; ratio of IC50 values,approximately 12 fold
same,IC50,"meprin β [5]; read-out: IC50 Meprin β, selectivity testing, n = 3 Mean ± SD",0.08 ± 0.005 µM
same,IC50,MMP-2,31 ± 2 µM
same,IC50,MMP-8,1 ± 0.1 µM
same,IC50,MMP-9,40 ± 2.5 µM
same,IC50,MMP-13,69 ± 4.3 µM
same,IC50,MMP-14,73 ± 7 µM
same,IC50,ADAM10,19 ± 1.1 µM
same,IC50,ADAM17,91 ± 7.1 µM
same,"Ki lower than IC50, fold",meprin β [7]; meprin β Ki versus HTS IC50,10 fold
same,α = Ki/Ki′,"meprin β [7]; mixed-model inhibition, non-linear regression",36 ± 27
same,mechanism of inhibition of meprin β,meprin β [7]; non-linear regression and Lineweaver-Burke plots,pure competitive inhibition modality; also recorded: pure competitive inhibition mechanism
same,Ki,"meprin β [7]; read-out: Ki meprin β, substrate (MCA)-EDEDED-(K-ε-DNP), mixed inhibition model",0.008 ± 0.0024 µM
same,meprin β LOPAC pilot screen outcome,meprin β [2],selective hits
CNC(=O)[C@H](Cc1c[nH]c2ccccc12)NC(=O)[C@@H](CC(=O)NO)CC(C)C [galardin],Ki,meprin β [3],8.9 ± 0.71 µM
